According to ChEMBL document CHEMBL1208663, “Synthesis of 2-substituted-N-[4-(1-methyl-4,5-diphenyl-1H-imidazole-2-yl)phenyl]acetamide derivatives and evaluation of their anticancer activity” (Eur J Med Chem, 2010):
Converted amounts (≈) assume the structure as drawn. The source made the active and inactive calls. The rule behind the calls is not given here.

Experiments:
MCF7 [1] = assay: Cytotoxicity against human MCF7 cells at 16 ug/ml after 24 hrs by MTT assay; assay type: functional
Outline: (§1)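 MCF-7 cells grown in DMEM with 1 mM pyruvate, 10 µg/mL insulin, 10% FBS and penicillin/streptomycin at 37 °C, 5% CO2. Exposed 24 h to 0.64–80 µg/mL (DMSO stocks diluted in medium). MTT added, A540 measured. Percent viability relative to untreated cells; IC50 derived. Three experiments with four wells per concentration.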

HT-29 [2] = assay: Cytotoxicity against human HT-29 cells at 32 ug/ml after 24 hrs by MTT assay; assay type: functional
Outline: (§2)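 HT-29 cells grown in McCoy's 5A with 10% FBS and penicillin/streptomycin at 37 °C, 5% CO2. Treated 24 h with 0.64, 1.6, 6.4, 16, 32 or 80 µg/mL (DMSO stock diluted in medium). MTT added, absorbance read at 540 nm. Viability taken relative to untreated control (100%); IC50 calculated. Four wells per concentration, three repeat experiments.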

HT-29 [3] = assay: Inhibition of DNA synthesis in human HT-29 cells after 48 hrs by BrdU incorporation assay; assay type: functional, cell-based
Outline: (§3)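 HT-29 cells (McCoy's 5A, 10% FBS) seeded at 1 × 10^3 cells/mL. Exposed to three concentrations for 24 h and 48 h at 37 °C, with DMSO solvent control. BrdU label for 2 h, then fixation and anti-BrdU-POD for 90 min. Substrate colour read at 492 nm with blank subtracted. Triplicate wells, three experiments.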

HT-29 [4] = assay: Induction of apoptosis in human HT-29 cells assessed as DNA fragmentation after 24 hrs by gel electrophoresis
MCF7 [5] = assay: Cytotoxicity against human MCF7 cells at 32 ug/ml after 24 hrs by MTT assay; assay type: functional; outline: as §1
MCF7 [6] = assay: Cytotoxicity against human MCF7 cells at 6.4 ug/ml after 24 hrs by MTT assay; assay type: functional; outline: as §1
HT-29 [7] = assay: Cytotoxicity against human HT-29 cells at 1.6 ug/ml after 24 hrs by MTT assay; assay type: functional; outline: as §2
MCF7 [8] = assay: Cytotoxicity against human MCF7 cells at 0.64 ug/ml after 24 hrs by MTT assay; assay type: functional; outline: as §1
MCF7 [9] = assay: Cytotoxicity against human MCF7 cells at 80 ug/ml after 24 hrs by MTT assay; assay type: functional; outline: as §1
HT-29 [10] = assay: Cytotoxicity against human HT-29 cells after 24 hrs by MTT assay; assay type: functional, cell-based; settings: HT-29, 24 h; outline: as §2
HT-29 [11] = assay: Cytotoxicity against human HT-29 cells at 6.4 ug/ml after 24 hrs by MTT assay; assay type: functional; outline: as §2
MCF7 [12] = assay: Inhibition of DNA synthesis in human MCF7 cells after 48 hrs by BrdU incorporation assay; assay type: functional, cell-based
Outline: (§4)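 MCF-7 cells (DMEM, pyruvate, insulin, 10% FBS) seeded at 1 × 10^3 cells/mL. Treated at three concentrations for 24 h or 48 h at 37 °C against DMSO control. Labelled with BrdU for 2 h, fixed, then anti-BrdU-POD for 90 min. Colorimetric substrate read at 492 nm after blank subtraction. Triplicate wells, repeated three times.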

HT-29 [13] = assay: Inhibition of DNA synthesis in human HT-29 cells by BrdU incorporation assay; assay type: functional, cell-based; settings: TDE = time-dependent effect; outline: as §3
MCF7 [14] = assay: Cytotoxicity against human MCF7 cells at 1.6 ug/ml after 24 hrs by MTT assay; assay type: functional; outline: as §1
HT-29 [15] = assay: Cytotoxicity against human HT-29 cells at 16 ug/ml after 24 hrs by MTT assay; assay type: functional; outline: as §2
MCF7 [16] = assay: Inhibition of DNA synthesis in human MCF7 cells by BrdU incorporation assay; assay type: functional, cell-based; settings: TDE = time-dependent effect; outline: as §4
MCF7 [17] = assay: Cytotoxicity against human MCF7 cells after 24 hrs by MTT assay; assay type: functional, cell-based; settings: MCF7, 24 h; outline: as §1
HT-29 [18] = assay: Cytotoxicity against human HT-29 cells at 0.64 ug/ml after 24 hrs by MTT assay; assay type: functional; outline: as §2
HT-29 [19] = assay: Cytotoxicity against human HT-29 cells at 80 ug/ml after 24 hrs by MTT assay; assay type: functional; outline: as §2

Row | Structure (SMILES) | Activity (MCF7 [1]) [%] | Activity (HT-29 [2]) [%] | inhibition (HT-29 [3]) | Activity (HT-29 [4]) | Activity (MCF7 [5]) [%] | Activity (MCF7 [6]) [%] | Activity (HT-29 [7]) [%] | Activity (MCF7 [8]) [%] | Activity (MCF7 [9]) [%] | IC50 (HT-29 [10]) [µg/mL] | Activity (HT-29 [11]) [%] | inhibition (MCF7 [12]) | inhibition (HT-29 [13]) | Activity (MCF7 [14]) [%] | Activity (HT-29 [15]) [%] | inhibition (MCF7 [16]) | IC50 (MCF7 [17]) [µg/mL] | Activity (HT-29 [18]) [%] | Activity (HT-29 [19]) [%]
1 | Cn1c(-c2ccc(NC(=O)CSc3nc4ccccc4o3)cc2)nc(-c2ccccc2)c1-c1ccccc1 | 56 | 79.3 | Dose-dependent effect | inactive | 71.5 | 42.3 | 41 | 18.7 | 76.3 | 11 (≈ 21.3 µM) | 44.9 | Dose-dependent effect | tde | 27.4 | 56.2 | tde | 11.2 (≈ 21.7 µM) | 24.8 | 81.5
2 | CCN1CCN(CC(=O)Nc2ccc(-c3nc(-c4ccccc4)c(-c4ccccc4)n3C)cc2)CC1 | 32.8 | 38.8 | – | – | 38.6 | 16.4 | 13.9 | 4.7 | 46.3 | 75 (≈ 156 µM) | 17.2 | – | – | 14.6 | 28.4 | – | > 80 | 7.4 | 51.2
3 | Cn1c(-c2ccc(NC(=O)CN3CCN(Cc4ccccc4)CC3)cc2)nc(-c2ccccc2)c1-c1ccccc1 | 28.3 | 40 | – | – | 33.6 | 23.8 | 26 | 7.2 | 49.5 | 65.5 (≈ 121 µM) | 26.8 | – | – | 13.3 | 37 | – | > 80 | 15.5 | 54.5
4 | Cn1ccnc1SCC(=O)Nc1ccc(-c2nc(-c3ccccc3)c(-c3ccccc3)n2C)cc1 | 32.4 | 41.1 | – | – | 43.4 | 27.2 | 23.8 | 10.3 | 64 | 47.5 (≈ 99 µM) | 30.7 | – | – | 17.5 | 36.5 | – | 46.5 (≈ 97 µM) | 13.6 | 69.4
5 | Cc1nnc(SCC(=O)Nc2ccc(-c3nc(-c4ccccc4)c(-c4ccccc4)n3C)cc2)s1 | 74.9 | 87.1 | Dose-dependent effect | Active | 83.4 | 67.8 | 39.9 | 35.1 | 85.2 | 2.7 (≈ 5.43 µM) | 73 | Dose-dependent effect | tde | 37.5 | 83.3 | tde | 3.2 (≈ 6.43 µM) | 34.8 | 90.5
6 | Cn1c(-c2ccc(NC(=O)CCl)cc2)nc(-c2ccccc2)c1-c1ccccc1 | 15.2 | 53.2 | – | – | 42.8 | 14.2 | 14.4 | 3.4 | 70 | 28.7 (≈ 71.4 µM) | 15.1 | – | – | 4.3 | 23.7 | – | 42.6 (≈ 106 µM) | 7.2 | 76.1
7 | Cn1cnnc1SCC(=O)Nc1ccc(-c2nc(-c3ccccc3)c(-c3ccccc3)n2C)cc1 | 61.2 | 86.1 | Dose-dependent effect | Active | 89.2 | 59.2 | 40.8 | 33.1 | 89.3 | 10.7 (≈ 22.3 µM) | 43.1 | Dose-dependent effect | tde | 42.8 | 59.1 | tde | 3.2 (≈ 6.66 µM) | 32 | 88
